From ChEMBL document CHEMBL2021916, “Aflaquinolones A-G: secondary metabolites from marine and fungicolous isolates of Aspergillus spp” (J Nat Prod, 2012)

Experiments:
B16-F10 = assay: Cytotoxicity against mouse B16F10 cells after 48 hrs by EZ-CyTox enhanced cell viability assay; format: functional, cell-based; details: B16-F10, 48 h
In short: (§1)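 Seeding densities: K562 3 × 10⁴, B16F10 3 × 10³, HL-60 1 × 10⁵, MDA-MB-231 5 × 10³ and Hep3B 5 × 10³ cells per well. Cells were exposed for 48 h to test compounds supplied as DMSO solutions. Viability was read with the EZ-CyTox enhanced cell viability kit as absorbance at 450 nm.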

HL-60 = assay: Cytotoxicity against human HL60 cells after 48 hrs by EZ-CyTox enhanced cell viability assay; format: functional, cell-based; details: HL-60, 48 h; in short: as §1
MDA-MB-231 = assay: Cytotoxicity against human MDA-MB-231 cells after 48 hrs by EZ-CyTox enhanced cell viability assay; format: functional, cell-based; details: MDA-MB-231, 48 h; in short: as §1
[1] = Cytotoxicity against human Hep3B cells after 48 hrs by EZ-CyTox enhanced cell viability assay; format: functional, cell-based, Hep 3B2; in short: as §1
K562 = assay: Cytotoxicity against human K562 cells after 48 hrs by EZ-CyTox enhanced cell viability assay; format: functional, cell-based; details: K562, 48 h; in short: as §1

Measured: IC50

CO[C@@H]1C(=O)Nc2ccc(/C=C/[C@]3(C)CCC(=O)[C@@H](C)C3)c(O)c2[C@@]1(O)c1ccccc1 [AFLAQUINOLONE A]
> 80 µM: all assays above

CO[C@@H]1C(=O)Nc2ccc(/C=C/[C@]3(C)CC[C@@H](O)[C@@H](C)C3)c(O)c2[C@@]1(O)c1ccccc1 [AFLAQUINOLONE B]
> 80 µM: all assays above

CO[C@@H]1C(=O)Nc2ccc(/C=C/[C@@]3(C)CCC(=O)[C@H](C)C3)c(O)c2[C@@]1(O)c1ccccc1 [AFLAQUINOLONE C]
> 80 µM: all assays above

CO[C@@H]1C(=O)Nc2cccc(O)c2[C@@]1(O)c1ccccc1 [AFLAQUINOLONE E]
> 80 µM: all assays above

O=C1Nc2ccccc2[C@@](O)(c2ccccc2)[C@@H]1O [AFLAQUINOLONE F]
> 80 µM: all assays above

O=C1Nc2ccccc2[C@@](O)(c2ccccc2)[C@H]1O [AFLAQUINOLONE G]
> 80 µM: all assays above
